Screens (PubChem BioAssay)
GASC-1 inh: human JMJD2C demethylase inhibition; Q9H3R0; GST-JMJD2C(1-420) H3K9me3 demethylation, DELFIA europium; inhibition, % at 2.35 µM; 330,000 compounds, 0.069% hits;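 active = more than half of a compound's replicate wells show inhibition beyond 50%, single wells judged on their own value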;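 note: signal counts dimethyl H3K9 product captured on neutravidin plate; 0% = median of DMSO wells and 100% = 0.3 times that DMSO median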
Target sequence (Q9H3R0 1-420 limits assumed): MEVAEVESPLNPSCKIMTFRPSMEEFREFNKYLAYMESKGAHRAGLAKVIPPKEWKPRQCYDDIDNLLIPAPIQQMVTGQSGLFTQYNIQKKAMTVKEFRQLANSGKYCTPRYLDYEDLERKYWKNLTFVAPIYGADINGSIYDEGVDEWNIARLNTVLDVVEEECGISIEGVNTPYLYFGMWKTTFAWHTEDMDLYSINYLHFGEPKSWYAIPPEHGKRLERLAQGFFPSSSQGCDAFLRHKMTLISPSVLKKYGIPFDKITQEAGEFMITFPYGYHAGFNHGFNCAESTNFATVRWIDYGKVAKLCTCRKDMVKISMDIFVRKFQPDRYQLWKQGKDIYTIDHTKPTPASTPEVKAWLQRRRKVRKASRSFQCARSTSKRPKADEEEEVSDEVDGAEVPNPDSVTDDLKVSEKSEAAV
ADAM17 inh: inhibitors of human ADAM17. recombinant ADAM17, EDANS/DABCYL FRET peptide cleavage. AID 720648. 370,000 compounds, 0.83% hits. P78536. inhibition, % at 6.95 µM;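 active = inhibition above the mean of compounds lying between control limits plus 3 SD, set per campaign, cut at about 8.5% in these data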;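 note: 0% = DMSO-only wells as the low control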
NR2E3 ag-1: activates human NR2E3 receptor | AID 602229 | CHO-S Gal4-NCOR/VP16-NR2E3 two-hybrid, luciferase | Q9Y5X4 | 360,000 compounds, 0.35% hits | inhibition of corepressor binding, % at 3.98 µM;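 active = inhibition above the mean of all tested compounds plus 3 SD, cut at about 70% in these data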;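 note: 0% = DMSO with NR2E3 transfected cells and 100% = cells lacking NR2E3 construct; higher means lower luciferase signal from less NR2E3 corepressor binding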
ADAM10 inh: ADAM10 inhibition, QFRET primary screen | AID 720582 | inhibition, % at 7 µM | O14672 | 370,000 compounds, 0.62% hits | recombinant ADAM10, EDANS/DABCYL FRET peptide cleavage, 3 h;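 active = inhibition above a per-campaign cutoff equal to the mean of compounds falling between control-based bounds plus 3 SD, cut at about 20% in these data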;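 note: 0% = DMSO wells while the 100% control is not disclosed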
KLK7 zymogen act: proKLK7 (human) activation, primary screen; P49862; activation, % at 7 µM; AID 652039; purified proKLK7, EDANS-DABCYL substrate fluorescence; 100% is mature enzyme control, 0% vehicle; 370,000 compounds, 0.9% hits;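 active = activation above the mean of all tested compounds plus 3 SD, computed per campaign excluding outliers beyond control limits, cut at about 13% in these data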
NR2E3 ag-2: agonists of human nuclear receptor NR2E3; 320,000 compounds, 0.12% hits; Q9Y5X4; AID 2300; GST-NR2E3/biotin-RetCOR TR-FRET, 1536-well; inhibition of corepressor binding, % at 4.78 µM;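 active = percent inhibition above the cutoff of mean plus 3 SD of all tested compounds, set per screening campaign, cut at about 20% in these data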;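 note: 0% = DMSO wells and 100% = biotin wells as full block of FRET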
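Material – GST-tagged NR2E3 plus biotinylated RetCOR corepressor · Quantity – NR2E3 fusion 1.35 nM · Times – 5 h incubation at 4 °C · Medium – pH 7.5 Tris-based buffer · Technique – TR-FRET, Eu(K)-anti-GST donor, streptavidin-D2 acceptor, ex 340, em 617/671 nm · Benchmarks – high control biotin, low control 0.6% DMSO · Format – 1536-well plates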
ADAM10 counter: ADAM10 inhibition, counter-screen for ADAM17 exosite hits. shares compounds with ADAM17 inh. recombinant ADAM10, EDANS/DABCYL FRET peptide cleavage, 3 h. inhibition, % at 6.95 µM. 2,900 compounds, 47% hits. AID 743256;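 active = mean inhibition over the triplicate runs exceeds the activity threshold set in the earlier primary screen, cut at about 20% in these data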;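 note: 0% = DMSO wells and 100% = marimastat wells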
ADAM17 confirm: confirmation of inhibitors of human ADAM17. 2,900 compounds, 65% hits. recombinant ADAM17, EDANS/DABCYL QFRET peptide cleavage. shares compounds with ADAM17 inh. inhibition, % at 6.95 µM;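 active = mean inhibition across replicates above the hit cutoff set in the primary screen, cut at about 8.5% in these data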;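 note: 0% = DMSO wells and 100% = marimastat wells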
An asterisk follows results filed as active; i = inactive; x = no result shown. Rows were chosen to be rich in hits. Some 2.5% of all compounds tested hit in one or more screens of this group.

SMILES	GASC-1 inh	ADAM17 inh	NR2E3 ag-1	ADAM10 inh	KLK7 zymogen act	NR2E3 ag-2	ADAM10 counter	ADAM17 confirm
COc1ccc(CCNC(=O)CSc2ccc(-c3cccs3)nn2)cc1OC	-17	-1	5	-1	0	-3	x	x
CC(C)[C@H](NC(=O)OCc1ccccc1)C(=O)OCC(=O)c1ccccc1	1	0	-6	-6	0	x	x	x
CC(/C=C/c1ccco1)=N\NC(=O)COc1ccc(C)c(C)c1	-12	-2	-39	-3	0	-2	x	x
Fc1ccc(Cn2c(SCc3ccc(F)c(C(F)(F)F)c3)nnc2C(F)(F)F)cc1	i	8.8*	10	16	0	0	37*	17*
COCCn1c(N)c(N(Cc2ccccc2)C(=O)CSCC(=O)Nc2ccc(C)cc2)c(=O)[nH]c1=O	-1	-3	-3	0	-1	-2	x	x
CCCn1c(SCC(=O)Nc2cccnc2Cl)n[nH]c1=O	4	-4	-24	-6	-1	x	x	x
COc1ccc(CCC(=O)NNC(=O)Nc2ccc(OC)c(OC)c2)cc1	4	1	-60	-3	-1	7	x	x
CCCCNS(=O)(=O)c1ccc2nc(SCC(=O)Nc3ccccc3Cl)[nH]c2c1	12	9.9*	-10	20	0	0	26*	12*
CC(C)(C)OC(=O)CNC(=O)c1[nH]cnc1C(=O)Nc1ccc(CNC(=O)OC(C)(C)C)cc1	-5	12*	26	16	0	-3	30*	16*
CCOc1ccc(N(CC(=O)NCCSc2ccccn2)S(C)(=O)=O)cc1	1	10*	-4	6	0	-1	-3	1
COc1ccc(Nc2nnc(SC(C(=O)Nc3cc(C)ccc3C)c3ccccc3)s2)cc1 (stereo not drawn)	-20	1	-13	8	0	2	x	x
CC(=O)Nc1cccc(N2C(=O)CC(Cc3ccccc3)C2=O)c1 (stereo not drawn)	-9	0	-15	-2	0	-2	x	x
CCOc1ccc(NC(=O)CC2SC(=O)N(c3ccccc3)C2=O)cc1 (stereo not drawn)	4	9.6*	-6	15	0	-1	14	41*
CCOC(=O)c1c(C)[nH]c(N=Nc2cccc(C)c2)c1C	-8	9.7*	-136	14	0	0	24*	14*
CC(C)c1ccc(CC(=O)N2CCC2(C)C(=O)Nc2ccc3c(c2)OCO3)cc1 (stereo not drawn)	x	2	8	-4	0	x	x	x
O=S(=O)(c1ccccc1)N1CCN=C1SCc1cccc(Cl)c1	6	9.3*	-15	15	0	-1	7	9.7*
Cc1ccccc1Nc1nc(N)nc(COC(=O)CCNS(=O)(=O)c2ccccc2)n1	68	12*	1	9	0	3	-3	0
COCCn1c(SCC(=O)c2c(N)n(C3CC3)c(=O)[nH]c2=O)nnc1-c1cccc(C)c1	-6	-2	28	-1	0	0	x	x
N#Cc1cccc(NC(=O)OC2CCC23CCC(c2ccccc2)CC3)c1 (stereo not drawn)	x	5	x	12	0	x	x	x
CC(C)(C)C1CCC(=O)C(C2(O)C(=O)Nc3ccccc32)C1 (stereo not drawn)	-1	12*	30	3	-1	5	-3	2
